From ChEMBL document CHEMBL4041548, “Ester Prodrugs of IHVR-19029 with Enhanced Oral Exposure and Prevention of Gastrointestinal Glucosidase Interaction” (ACS Med Chem Lett, 2017)
Active and inactive are the calls of the source. The rule behind the calls is not given here.

Experiments:
[1] = Apparent permeability of the compound across basolateral side to apical side in human Caco2 cells assessed as drug recovery at 5 uM measured after 2 hrs by LC-MS/MS analysis; type: ADME, cell-based; conditions: Caco-2, read-out: Drug recovery
Mus musculus [2] = test: Prodrug activation in BALB/c mouse assessed as 3-(tert-butyl)-1-cyclohexyl-1-(6-((2R,3R,4R,5S)-3,4,5-trihydroxy-2-(hydroxymethyl)piperidin-1-yl)hexyl)urea AUC(0 to infinity) at 25 mg/kg, po administered as single dose by LC-MS/MS analysis; type: organism-based; set-up: dose 25 mg/kg, time infinity, route oral; conditions: in vivo
[3] = Prodrug activation in simulated intestinal fluid assessed as 3-(tert-butyl)-1-cyclohexyl-1-(6-((2R,3R,4R,5S)-3,4,5-trihydroxy-2-(hydroxymethyl)piperidin-1-yl)hexyl)urea formation at 5 uM measured after 4 hrs by LC-MS/MS analysis
Procedure, shortened: (§1)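 Chemical stability assessed by incubation in simulated gastric fluid and simulated intestinal fluid; percent of compound remaining was measured.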

[4] = Stability in simulated gastric fluid assessed as parent compound remaining at 5 uM measured after 4 hrs by LC-MS/MS analysis; procedure, shortened: as §1
[5] = Metabolic stability in pooled human liver microsomes assessed as parent compound remaining at 200 uM measured after 60 mins in presence of NADPH and UDPGA by LC-MS/MS analysis; type: ADME, microsome; conditions: read-out: Stability
Procedure, shortened: (§2)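 Prodrugs or parent incubated in pooled human or mouse liver microsomes for up to 60 min, with or without cofactor. Percent remaining and percent conversion to the parent were measured.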

[6] = Metabolic stability in pooled human liver microsomes assessed as parent compound remaining at 200 uM measured after 60 mins by LC-MS/MS analysis; type: ADME, microsome; conditions: liver microsomes, read-out: Stability; procedure, shortened: as §2
Mus musculus [7] = test: Prodrug activation in BALB/c mouse assessed as 3-(tert-butyl)-1-cyclohexyl-1-(6-((2R,3R,4R,5S)-3,4,5-trihydroxy-2-(hydroxymethyl)piperidin-1-yl)hexyl)urea Cmax at 25 mg/kg, po administered as single dose by LC-MS/MS analysis; type: organism-based; set-up: dose 25 mg/kg, route oral; conditions: in vivo
Procedure, shortened: (§3)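 Male BALB/c mice dosed with the prodrugs or the parent orally (25 or 100 mg/kg) or intravenously (5 mg/kg). The parent compound was quantified in plasma and PK parameters were derived from it. The first sampling point was 5 min post-dose, and prodrugs were tracked up to 4 h.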

[8] = Half life in pooled mouse liver microsomes at 200 uM by LC-MS/MS analysis; type: ADME, microsome; conditions: liver microsomes; procedure, shortened: as §2
[9] = Metabolic stability in mouse plasma assessed as parent compound remaining at 5 uM measured after 2 hrs by LC-MS/MS analysis; type: ADME, cell-free; conditions: read-out: Stability
Procedure, shortened: (§4)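 Compounds incubated in human or mouse plasma for 2 h. Percent remaining and percent conversion to the parent were determined.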

[10] = Prodrug activation in human intestinal S9 fraction assessed as 3-(tert-butyl)-1-cyclohexyl-1-(6-((2R,3R,4R,5S)-3,4,5-trihydroxy-2-(hydroxymethyl)piperidin-1-yl)hexyl)urea formation by measuring prodrug remaining at 200 uM measured after 1 hr in presence or absence of NADPH by LC-MS/MS analysis; set-up: species or system Intestine; conditions: s9, 1 h
Procedure, shortened: (§5)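 Compounds incubated with intestinal S9 fraction for 1 h. Percent prodrug remaining and percent conversion to the parent were measured.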

Mus musculus [11] = test: Prodrug activation in BALB/c mouse assessed as 3-(tert-butyl)-1-cyclohexyl-1-(6-((2R,3R,4R,5S)-3,4,5-trihydroxy-2-(hydroxymethyl)piperidin-1-yl)hexyl)urea Cmax at 100 mg/kg, po administered as single dose by LC-MS/MS analysis; type: organism-based; set-up: dose 100 mg/kg, route oral; conditions: in vivo; procedure, shortened: as §3
[12] = Half life in pooled human liver microsomes at 200 uM by LC-MS/MS analysis; type: ADME, microsome; conditions: liver microsomes; procedure, shortened: as §2
Mus musculus [13] = test: Prodrug activation in BALB/c mouse assessed as 3-(tert-butyl)-1-cyclohexyl-1-(6-((2R,3R,4R,5S)-3,4,5-trihydroxy-2-(hydroxymethyl)piperidin-1-yl)hexyl)urea Tmax at 25 mg/kg, po administered as single dose by LC-MS/MS analysis; type: organism-based; conditions: in vivo; procedure, shortened: as §3
Bos taurus = organism: Bos taurus; test: Inhibition of endoplasmic reticulum alpha-glucosidase in MDBK cells infected with Bovine Viral Diarrhea virus assessed as reduction in BVDV envelope glycoprotein E2 level at 3 to 100 uM by immunoblot analysis; type: cell-based
Procedure, shortened: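 MDBK cells infected with BVDV, then treated with various concentrations of the compounds. Cell lysates were run on SDS-PAGE and immunoblotted for the E2 envelope glycoprotein, looking for a mobility shift and lower intensity, with β-actin as internal control.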

[14] = Apparent permeability of the compound across apical side to basolateral side in human Caco2 cells assessed as drug recovery at 5 uM measured after 2 hrs by LC-MS/MS analysis; type: ADME, cell-based; conditions: Caco-2, read-out: Drug recovery
Mus musculus [15] = test: Prodrug activation in BALB/c mouse assessed as 3-(tert-butyl)-1-cyclohexyl-1-(6-((2R,3R,4R,5S)-3,4,5-trihydroxy-2-(hydroxymethyl)piperidin-1-yl)hexyl)urea Tmax at 5 mg/kg, iv as bolus administration by LC-MS/MS analysis; type: organism-based; conditions: in vivo; procedure, shortened: as §3
Mus musculus [16] = test: Prodrug activation in BALB/c mouse assessed as 3-(tert-butyl)-1-cyclohexyl-1-(6-((2R,3R,4R,5S)-3,4,5-trihydroxy-2-(hydroxymethyl)piperidin-1-yl)hexyl)urea Cmax at 5 mg/kg, iv as bolus administration by LC-MS/MS analysis; type: organism-based; set-up: dose 5 mg/kg, route intravenous; conditions: in vivo; procedure, shortened: as §3
Mus musculus [17] = test: Prodrug activation in BALB/c mouse assessed as 3-(tert-butyl)-1-cyclohexyl-1-(6-((2R,3R,4R,5S)-3,4,5-trihydroxy-2-(hydroxymethyl)piperidin-1-yl)hexyl)urea AUC(0 to infinity) at 5 mg/kg, iv as bolus administration by LC-MS/MS analysis; type: organism-based; set-up: dose 5 mg/kg, route intravenous, time infinity; conditions: in vivo
[18] = Prodrug activation in mouse intestinal S9 fraction assessed as 3-(tert-butyl)-1-cyclohexyl-1-(6-((2R,3R,4R,5S)-3,4,5-trihydroxy-2-(hydroxymethyl)piperidin-1-yl)hexyl)urea formation by measuring prodrug remaining at 200 uM measured after 1 hr in presence or absence of NADPH by LC-MS/MS analysis; set-up: species or system Intestine; conditions: s9, 1 h; procedure, shortened: as §5
Mus musculus [19] = test: Prodrug activation in BALB/c mouse assessed as 3-(tert-butyl)-1-cyclohexyl-1-(6-((2R,3R,4R,5S)-3,4,5-trihydroxy-2-(hydroxymethyl)piperidin-1-yl)hexyl)urea half life at 100 mg/kg, po administered as single dose by LC-MS/MS analysis; type: organism-based; conditions: in vivo; procedure, shortened: as §3
[20] = Metabolic stability in human plasma assessed as parent compound remaining at 5 uM measured after 2 hrs by LC-MS/MS analysis; type: ADME, cell-free; conditions: read-out: Stability; procedure, shortened: as §4
[21] = Stability in simulated intestinal fluid assessed as parent compound remaining at 5 uM measured after 4 hrs by LC-MS/MS analysis; procedure, shortened: as §1
Mus musculus [22] = test: Prodrug activation in BALB/c mouse assessed as 3-(tert-butyl)-1-cyclohexyl-1-(6-((2R,3R,4R,5S)-3,4,5-trihydroxy-2-(hydroxymethyl)piperidin-1-yl)hexyl)urea half life at 25 mg/kg, po administered as single dose by LC-MS/MS analysis; type: organism-based; conditions: in vivo; procedure, shortened: as §3
Mus musculus [23] = test: Prodrug activation in BALB/c mouse assessed as 3-(tert-butyl)-1-cyclohexyl-1-(6-((2R,3R,4R,5S)-3,4,5-trihydroxy-2-(hydroxymethyl)piperidin-1-yl)hexyl)urea Tmax at 100 mg/kg, po administered as single dose by LC-MS/MS analysis; type: organism-based; conditions: in vivo; procedure, shortened: as §3
[24] = Inhibition of pig liver endoplasmic reticulum alpha glucosidase-1 using 4-methylumbelliferyl-alpha-D-glucoside as substrate measured after 90 mins by fluorescence analysis; set-up: species or system Sus scrofa

CC(C)C(=O)OC[C@@H]1[C@@H](OC(=O)C(C)C)[C@H](OC(=O)C(C)C)[C@@H](OC(=O)C(C)C)CN1CCCCCCN(C(=O)NC(C)(C)C)C1CCCCC1
recovery at 2 h, 5 µM [1]: < 60%
AUC (Mus musculus [2]): 197 ng·mL·h
Drug metabolism [3]: 0%
Stability [4]: 108%
remaining at 1 h, 200 µM [5]: 2%
remaining at 1 h, 200 µM [6]: 2%
Cmax (Mus musculus [7]): 104 ng/mL
half-life at 200 µM [8]: 14 min
remaining at 2 h, 5 µM [9]: 0%
Stability [10]: < 50%
Cmax (Mus musculus [11]): 195 ng/mL
half-life at 200 µM [12]: 10 min
Tmax (Mus musculus [13]): 30 min
inhibition (Bos taurus): Active
recovery at 2 h, 5 µM [14]: < 60%
Tmax (Mus musculus [15]): 4.98 min
Cmax (Mus musculus [16]): 1213 ng/mL
AUC (Mus musculus [17]): 569 ng·mL·h
Stability [18]: < 50%
t1/2 (Mus musculus [19]): 70.8 min
remaining at 2 h, 5 µM [20]: 100%
Stability [21]: 90%
t1/2 (Mus musculus [22]): 34.8 min
Tmax (Mus musculus [23]): 30 min
IC50 [24]: > 80 µM

CCCC(=O)OC[C@@H]1[C@@H](OC(=O)CCC)[C@H](OC(=O)CCC)[C@@H](OC(=O)CCC)CN1CCCCCCN(C(=O)NC(C)(C)C)C1CCCCC1
recovery at 2 h, 5 µM [1]: < 60%
AUC (Mus musculus [2]): 529 ng·mL·h
Drug metabolism [3]: 0%
Stability [4]: 89%
remaining at 1 h, 200 µM [5]: 4%
remaining at 1 h, 200 µM [6]: 4%
Cmax (Mus musculus [7]): 319 ng/mL
half-life at 200 µM [8]: 20 min
remaining at 2 h, 5 µM [9]: 0%
Stability [10]: < 50%
Cmax (Mus musculus [11]): 998 ng/mL
half-life at 200 µM [12]: 14 min
Tmax (Mus musculus [13]): 15 min
inhibition (Bos taurus): Active
recovery at 2 h, 5 µM [14]: < 60%
Tmax (Mus musculus [15]): 4.98 min
Cmax (Mus musculus [16]): 15733 ng/mL
AUC (Mus musculus [17]): 2288 ng·mL·h
Stability [18]: < 50%
t1/2 (Mus musculus [19]): 137 min
remaining at 2 h, 5 µM [20]: 106%
Stability [21]: 72%
t1/2 (Mus musculus [22]): 103 min
Tmax (Mus musculus [23]): 30 min
IC50 [24]: > 80 µM

CC(=O)OC[C@@H]1[C@@H](OC(C)=O)[C@H](OC(C)=O)[C@@H](OC(C)=O)CN1CCCCCCN(C(=O)NC(C)(C)C)C1CCCCC1
recovery at 2 h, 5 µM [1]: 42%
AUC (Mus musculus [2]): 359 ng·mL·h
Drug metabolism [3]: 0%
Stability [4]: 94%
remaining at 1 h, 200 µM [5]: 0%
remaining at 1 h, 200 µM [6]: 0%
Cmax (Mus musculus [7]): 375 ng/mL
half-life at 200 µM [8]: 2 min
remaining at 2 h, 5 µM [9]: 0%
Stability [10]: < 50%
Cmax (Mus musculus [11]): 1597 ng/mL
half-life at 200 µM [12]: 3 min
Tmax (Mus musculus [13]): 15 min
inhibition (Bos taurus): Active
recovery at 2 h, 5 µM [14]: 9%
Tmax (Mus musculus [15]): 15 min
Cmax (Mus musculus [16]): 463 ng/mL
AUC (Mus musculus [17]): 368 ng·mL·h
Stability [18]: < 50%
t1/2 (Mus musculus [19]): 43.2 min
remaining at 2 h, 5 µM [20]: 84%
Stability [21]: 91%
t1/2 (Mus musculus [22]): 84 min
Tmax (Mus musculus [23]): 15 min
IC50 [24]: > 80 µM
